# Experimental data from ChEMBL document CHEMBL1150382, “Benzanilides with spasmolytic activity: chemistry, pharmacology, and SAR” (Bioorg Med Chem, 2008).
# Assays:
# [1] = Toxicity in guinea pig heart muscle; type: tissue-based, Cavia porcellus, Muscle tissue
# Outline: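 Guinea pig heart muscle in oxygenated Krebs–Henseleit at 35 °C. Isometric contraction force was measured in electrically stimulated papillary muscles (Purkinje fibres removed, diameter <0.87 mm). Chronotropic effect was measured as spontaneous activity of isolated right atria. Compounds were added cumulatively. Paired Student's t-test.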
# [2] = Relaxation of KCl-induced contraction in guinea pig terminal ilea assessed as reduction of contraction force at 100 uM; type: functional, Cavia porcellus; design: scale not given: the % may be the effect or the level left
# Outline: (§1)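 Precontracted with 60 mM KCl at a resting tension of 4.9 mN. After a 45 min control period, compound (1–100 µM) was added cumulatively to steady state. Isometric force was recorded as % decrease; IC₅₀ from 4–6 experiments, mean ± SEM.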
# [3] = Spasmolytic activity in guinea pig terminal ilea; type: functional, Cavia porcellus; outline: as §1
# [4] = Spasmolytic activity in guinea pig terminal ilea relative to resveratrol; type: functional, Cavia porcellus
# Outline: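 Ileal IC₅₀ was measured as for the KCl-precontracted (60 mM) guinea pig terminal ileum with cumulative dosing up to 100 µM. It is expressed as a potency index relative to resveratrol.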
# [5] = Toxicity in guinea pig vascular smooth muscle; type: tissue-based, Cavia porcellus, Muscle tissue
# Outline: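 Guinea pig aortic rings in oxygenated Krebs–Henseleit at 35 °C, contracted with 90 mM KCl. Compound was added cumulatively up to 100 µM, and relaxation of isometric contraction force was recorded.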
# [6] = Relaxation of KCl-induced contraction in guinea pig terminal ilea assessed as reduction of contraction force at 30 uM; type: functional, Cavia porcellus; design: scale not given: the % may be the effect or the level left; outline: as §1
SMILES,Activity [1],Activity [2] [%],IC50 [3] [µM],Activity [4],Activity [5],Activity [6] [%]
COc1cc(NC(=O)c2cc(F)cc(F)c2)cc(OC)c1OC,Non-toxic,22.87,27.5,0.87,Non-toxic,
O=C(Nc1ccc(F)cc1)c1cc(F)cc(F)c1,Non-toxic,30.55,21,1.14,Non-toxic,
O=C(Nc1c(F)cc(F)cc1F)c1ccc(F)cc1,Non-toxic,28.35,42,0.57,Non-toxic,
CN(C)c1ccc(NC(=O)c2cc(F)cc(F)c2)cc1,Non-toxic,23.93,30,0.8,Non-toxic,
COc1cc(NC(=O)c2ccc(OC(F)(F)F)cc2)cc(OC)c1,Non-toxic,11.99,7.5,3.2,Non-toxic,
CSc1ccc(NC(=O)c2cc(F)cc(F)c2)cc1,Non-toxic,,3.25,7.39,Non-toxic,2.8
O=C(Nc1c(F)cc(F)cc1F)c1cc(F)cc(F)c1,Non-toxic,9,26,0.92,Non-toxic,
O=C(Nc1cc(F)cc(F)c1)c1ccc(F)cc1,Non-toxic,1.66,8.5,2.82,Non-toxic,
O=C(Nc1c(F)cc(F)cc1F)c1cc([N+](=O)[O-])cc([N+](=O)[O-])c1,Non-toxic,25.66,32.5,0.74,Non-toxic,
O=C(Nc1ccc(F)cc1F)c1cc(F)cc(F)c1,Non-toxic,51.13,> 100,>0.24,Non-toxic,
Oc1ccc(/C=C/c2cc(O)cc(O)c2)cc1 [RESVERATROL],,,24,1,,
